Assay results from ChEMBL document CHEMBL3739301, “Design, synthesis and biological evaluation of tricyclic diterpene derivatives as novel neuroprotective agents against ischemic brain injury” (Eur J Med Chem, 2015).
Activity calls are given as the source filed them. The rule behind the calls is not given here.

How the values were obtained:
[1] = Neuroprotective activity against oxygen-glucose deprivation-induced neuronal cell death in Sprague-Dawley rat CGN cells at 10 uM preincubated for 24 hrs followed by induction of oxygen-glucose deprivation measured after 24 hrs relative to control; type: functional
[2] = Permeability of the compound at 25 ug/ml after 18 hrs by PAMPA assay; type: ADME; conditions: read-out: permeability
[3] = Cytotoxicity against Sprague-Dawley rat CGN cells at 50 to 100 uM after 72 hrs by MTT assay; type: cell-based
Procedure, shortened: (§1)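 Primary cerebellar granule neurons from 8-day SD rat pups; cytosine arabinoside […] added at 24 h, used at DIV 6–8. Cells exposed to a concentration series for 72 h, 0.1% DMSO final. Viability by MTT (0.5 mg/ml, 4 h, 37 °C); formazan dissolved in DMSO, OD 570 nm. n = 3, mean ± SD.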

[4] = test system: Rattus norvegicus; experiment: Toxicity in Sprague-Dawley rat transient middle cerebral artery occlusion model at 10 mg/kg, iv; type: organism-based; conditions: in vivo
[5] = Neuroprotective activity against glutamate-induced neuronal cell death in Sprague-Dawley rat CGN cells assessed as cell viability at 10 uM preincubated for 24 hrs followed by glutamate challenge measured after 24 hrs by MTT assay (reference value: 40.4%); type: functional; conditions: read-out: Activity
[6] = test system: Rattus norvegicus; experiment: Anti-ischemic activity in Sprague-Dawley rat transient middle cerebral artery occlusion model assessed as reduction in infarct volume at 10 mg/kg, iv administered for 2 to 6 hrs post middle cerebral artery occlusion measured at 24 hrs by TTC staining-based morphometric analysis; type: organism-based; parameters: scale not given: the % may be the effect or the level left; conditions: in vivo
Procedure, shortened: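 Male Sprague-Dawley rats (260-280 g), middle cerebral artery occluded 2 h by intraluminal nylon monofilament, then reperfused; body temperature held at 37 C. Drug given iv at 2, 4 and 6 h after ischemia onset (test agent in DMSO, edaravone in saline; vehicle controls). Neurological scoring at 24 h; 2 mm coronal slices stained with 2% TTC 20 min at 37 C, formalin-fixed; infarct volume by morphometry; n = 8-12.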

[7] = test system: Rattus norvegicus; experiment: Anti-ischemic activity in Sprague-Dawley rat transient middle cerebral artery occlusion model assessed as reduction in neurological deficit at 10 mg/kg, iv administered for 2 to 6 hrs post middle cerebral artery occlusion measured at 24 hrs; type: functional, organism-based
Procedure, shortened: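 Male SD rats (260–280 g); intraluminal nylon suture (~0.26 mm, round tip) occluded MCA for 2 h, then withdrawn for reperfusion, body temperature held at 37 °C. Given iv at 2, 4 and 6 h after ischemia onset; 10 mg/kg in DMSO or 3 mg/kg in saline; DMSO or saline vehicle controls. Neurological score at 24 h after MCAO; n = 8–12, mean ± SD.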

[8] = test system: neuronal; experiment: Neuroprotective activity against glutamate-induced neuronal cell death in Sprague-Dawley rat CGN cells assessed as increase in GSH level at 10 uM preincubated for 24 hrs followed by glutamate challenge measured after 24 hrs; type: functional, cell-based
Procedure, shortened: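 Granule neurons pretreated 24 h with […] compound, then […] for 24 h. Lysed in buffer containing protease inhibitor cocktail; protein determined by BCA. SOD activity and GSH level measured with commercial kits. n = 3, mean ± SD.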

[9] = test system: neuronal; experiment: Neuroprotective activity against glutamate-induced neuronal cell death in Sprague-Dawley rat CGN cells assessed as increase in SOD level at 10 uM preincubated for 24 hrs followed by glutamate challenge measured after 24 hrs; type: functional, cell-based
[10] = test system: Rattus norvegicus; experiment: Antioxidant activity in Sprague-Dawley rat transient middle cerebral artery occlusion model assessed as […] in SOD level in ipsilateral cortex at 10 mg/kg, iv measured at 24 hrs post middle cerebral artery occlusion; type: functional, organism-based
Procedure, shortened: (§2)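 Rat tMCAO: 2 h suture occlusion, then reperfusion. Dosing iv at 2, 4 and 6 h after onset, 10 mg/kg (DMSO) or 3 mg/kg (saline). At 24 h the ipsilateral cortex was lysed in RIPA buffer and protein quantified by BCA. GSH concentration and SOD activity were then measured with commercial kits.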

[11] = Neuroprotective activity against glutamate-induced neuronal cell death in Sprague-Dawley rat CGN cells at 10 uM preincubated for 24 hrs followed by glutamate challenge measured after 24 hrs relative to control; type: functional
[12] = Neuroprotective activity against oxygen-glucose deprivation-induced neuronal cell death in Sprague-Dawley rat CGN cells assessed as cell viability at 10 uM preincubated for 24 hrs followed by induction of oxygen-glucose deprivation measured after 24 hrs by MTT assay (reference value: 48.7%); type: functional; conditions: read-out: Activity
[13] = Neuroprotective activity against oxygen-glucose deprivation-induced neuronal cell death in Sprague-Dawley rat CGN cells assessed as cell viability at 1 uM preincubated for 24 hrs followed by induction of oxygen-glucose deprivation measured after 24 hrs by MTT assay (reference value: 48.7%); type: functional; conditions: read-out: Activity
[14] = Cytotoxicity against Sprague-Dawley rat CGN cells at <10 uM after 72 hrs by MTT assay; type: cell-based; procedure, shortened: as §1
[15] = Neuroprotective activity against nutrient deprivation-induced neuronal cell death in Sprague-Dawley rat CGN cells at 10 uM preincubated for 24 hrs followed by induction of nutrient deprivation measured after 24 hrs relative to control; type: functional
Procedure, shortened: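 Primary rat cerebellar granule neurons (8-day-old Sprague-Dawley pups, DIV 6-8) pretreated 24 h with compound (0.1% DMSO final), then deprived of B27 serum substitute for 24 h. MTT viability (0.5 mg/ml, 4 h) read at 570 nm against control = 100%; neuroprotection percentage derived from the basal deprived value; mean ± SD, n = 3.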

[16] = test system: neuronal; experiment: Neuroprotective activity against glutamate-induced neuronal cell death in Sprague-Dawley rat CGN cells assessed as increase in cell viability preincubated for 24 hrs followed by glutamate challenge measured after 24 hrs by MTT assay; type: functional, cell-based
[17] = test system: Rattus norvegicus; experiment: Antioxidant activity in Sprague-Dawley rat transient middle cerebral artery occlusion model assessed as […] in GSH level in ipsilateral cortex at 10 mg/kg, iv measured at 24 hrs post middle cerebral artery occlusion; type: functional, organism-based; procedure, shortened: as §2
[18] = Neuroprotective activity in Sprague-Dawley rat CGN cells assessed as upregulation of HO-1 expression after 24 hrs by Western blot analysis; type: functional, cell-based
Procedure, shortened: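 Primary granule neurons treated with a concentration series for 24 h, lysed in RIPA buffer, protein by BCA. Separated on 15% SDS-PAGE, transferred to PVDF, blocked in 5% BSA. Primary antibody overnight at 4 °C, secondary 30 min at room temperature; chemiluminescent detection. HO-1 quantified by densitometry normalized to β-actin. n = 3, mean ± SD.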

For `CCCCNC(=O)c1cc2c(cc1OC)[C@@]1(C)CC[C@H](O)C(C)(C)[C@@H]1CC2`, the Activity [1] was 75.4%, the Papp at 18 h, 25 ug/ml [2] was 11.3 ×10⁻⁶ cm/s and the Activity [3] was “Toxic”. For the same compound, the Activity [4] was “Non-toxic”, the viability at 10 µM [5] was 94.1% and the Activity [6] was 44%. The Activity [7] was “Active”, the Activity [8] was “Active” and the Activity [9] was “Active”. For the same compound, the Activity [10] was “Active”, the Activity [11] was 90.1% and the viability at 10 µM [12] was 87.4%. For the same compound, the viability at 1 µM [13] was 58.9%, the Activity [14] was “Non-toxic” and the Activity [15] was 25.9%. The Activity [16] was “Dose-dependent effect”, the Activity [17] was “Active” and the Activity [18] was “Dose-dependent effect”.
